Measurements published in ChEMBL document CHEMBL4673204, “Rational Design of Cyclic Peptide Inhibitors of U2AF Homology Motif (UHM) Domains To Modulate Pre-mRNA Splicing” (J Med Chem, 2016).
pKd: −log10 of the molar value. The source made the active and inactive calls. The calls are words filed in the database; no cut-off is given here. Peptide text beside a SMILES is read from it.

Key:
[1] = species: Homo sapiens; assay: Selectivity index, ratio of Kd for U2AF65 UHM domain to Kd for His-Z-tagged SPF45 (unknown origin) UHM domain
[2] = molecular target: T1, Splicing factor 45 (Homo sapiens, UniProt Q96I25); assay: Binding affinity to His-Z-tagged SPF45 (unknown origin) UHM domain expressed in Escherichia coli BL21 (DE3) cells by ITC analysis
T1 sequence (Q96I25 whole entry): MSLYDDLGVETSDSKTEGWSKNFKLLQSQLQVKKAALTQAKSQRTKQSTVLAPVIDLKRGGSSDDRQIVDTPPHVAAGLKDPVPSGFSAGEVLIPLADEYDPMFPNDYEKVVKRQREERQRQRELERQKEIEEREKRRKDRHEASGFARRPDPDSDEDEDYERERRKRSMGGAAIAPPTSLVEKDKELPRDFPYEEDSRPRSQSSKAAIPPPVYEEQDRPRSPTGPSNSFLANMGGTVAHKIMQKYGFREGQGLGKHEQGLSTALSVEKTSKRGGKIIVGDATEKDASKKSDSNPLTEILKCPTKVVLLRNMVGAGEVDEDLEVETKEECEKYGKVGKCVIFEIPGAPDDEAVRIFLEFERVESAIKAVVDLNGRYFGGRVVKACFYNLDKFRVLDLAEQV
Procedure, shortened: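 SPF45 UHM domain expressed in BL21 (DE3) as His-Ztag fusion (0.5 mM IPTG, overnight at 20 °C), then Ni-NTA, TEV cleavage of tag, ion exchange and size exclusion. ITC: 5–20 μM protein in cell titrated with 10-fold concentrated peptide, 1.5 μL injections. One-site binding fit; errors are SD of fitting errors by error propagation.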

[3] = molecular target: T2, Splicing factor 45 (Homo sapiens) (UniProt Q96I25); assay: Inhibition of SPF45-mediated splicing in human HeLa nuclear extracts assessed as reduction in splicing products formation at 500 uM incubated for 20 mins before addition of IgM pre-mRNA as the splicing substrate by agarose gel electrophoresis
T2 sequence (whole entry): T1 sequence (Q96I25 whole entry)
Procedure, shortened: (§1)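 Peptide added to 25–500 μM final and held 20 min on ice before pre-mRNA. Spliced product normalized to the no-peptide control; SD from two independent experiments. Complex formation read by agarose gel electrophoresis.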

[4] = molecular target: T2, Splicing factor 45 (Homo sapiens); assay: Inhibition of SPF45-mediated splicing in human HeLa nuclear extracts assessed as reduction in complex A formation during spliceosome-assembly at 25 to 500 uM incubated for 20 mins before addition of IgM pre-mRNA as the splicing substrate by agarose gel electrophoresis; format: tissue-based; conditions: dose 25-500 µM; procedure, shortened: as §1
[5] = molecular target: T2, Splicing factor 45 (Homo sapiens); assay: Inhibition of SPF45-mediated splicing in human HeLa nuclear extracts assessed as splicing products formation at 25 to 500 uM incubated for 20 mins before addition of IgM pre-mRNA as the splicing substrate by agarose gel electrophoresis; set-up: scale not given: the % may be the effect or the level left; conditions: dose 25-500 µM; procedure, shortened: as §1

Row | Structure (SMILES) | pKd [2] | also measured
1 | N=C(N)NCCC[C@H](NC(=O)[C@H](CO)NC(=O)[C@@H](N)CCCCN)C(=O)N[C@@H](Cc1c[nH]c2ccccc12)C(=O)N[C@@H](CC(=O)O)C(=O)N[C@@H](CCC(=O)O)C(=O)O (H-KSRWDE-OH) | 4.80 | Ratio [1]: 9
2 | N=C(N)NCCC[C@@H]1NC(=O)[C@H](CO)NC(=O)[C@H](N)CCCCNC(=O)CC[C@H](C(=O)N[C@@H](Cc2cnc[nH]2)C(=O)O)NC(=O)[C@H](CC(=O)O)NC(=O)[C@H](Cc2c[nH]c3ccccc23)NC1=O | 6.02 | –
3 | N=C(N)NCCC[C@@H]1NC(=O)[C@H](CO)NC(=O)[C@H](N)CCCCNC(=O)CC[C@H](C(=O)O)NC(=O)[C@H](CC(=O)O)NC(=O)[C@H](Cc2c[nH]c3ccccc23)NC1=O | 5.85 | –
4 | N=C(N)NCCC[C@@H]1NC(=O)[C@H](CO)NC(=O)[C@H](N)CCCCNC(=O)CC[C@H](C(=O)N[C@@H](Cc2ccc(O)cc2)C(=O)O)NC(=O)[C@H](CC(=O)O)NC(=O)[C@H](Cc2c[nH]c3ccccc23)NC1=O | 5.73 | –
5 | N=C(N)NCCC[C@@H]1NC(=O)[C@H](CO)NC(=O)[C@H](N)CCCCNC(=O)CC[C@H](C(=O)NC(CCCCN=C(N)N)C(=O)O)NC(=O)[C@H](CC(=O)O)NC(=O)[C@H](Cc2c[nH]c3ccccc23)NC1=O (some centres undefined) | 6.12 | –
6 | CN1CCCC[C@@H](N)C(=O)N[C@@H](CO)C(=O)N[C@@H](CCCNC(=N)N)C(=O)N[C@@H](Cc2c[nH]c3ccccc23)C(=O)N[C@@H](CC(=O)O)C(=O)N[C@@H](C(=O)N[C@@H](CCCCN)C(=O)O)CCC1=O | 5.90 | –
7 | N=C(N)NCCC[C@@H]1NC(=O)[C@H](CO)NC(=O)[C@H](N)CCCCNC(=O)CC[C@H](C(=O)N[C@@H](Cc2c[nH]c3ccccc23)C(=O)O)NC(=O)[C@H](CC(=O)O)NC(=O)[C@H](Cc2c[nH]c3ccccc23)NC1=O | 6.10 | –
8 | N=C(N)NCCC[C@@H]1NC(=O)[C@H](CO)NC(=O)[C@H](N)CCCCNC(=O)CC[C@H](C(=O)N[C@@H](CCCCN)C(=O)O)NC(=O)[C@H](CC(=O)O)NC(=O)[C@H](Cc2c[nH]c3ccccc23)NC1=O | 6.74 | inhibition [3]: Active; inhibition [4]: Active; Ratio [1]: 270; Activity [5]: 29%
9 | N=C(N)NCCC[C@H](NC(=O)[C@H]1CCC(=O)NCCCC[C@@H](N)C(=O)N[C@@H](CO)C(=O)N[C@@H](CCCNC(=N)N)C(=O)N[C@@H](Cc2c[nH]c3ccccc23)C(=O)N[C@@H](CC(=O)O)C(=O)N1)C(=O)O | 6.29 | –
